As a reminder, the Inhibition is the percentage by which the read-out fell short of the control. As usually defined, the ILS is how much longer treated animals lived than controls.

We go through seven compounds from ChEMBL document CHEMBL1121681, “Synthesis and antiviral activity of certain 9-beta-D-ribofuranosylpurine-6-carboxamides” (1981).

Test [1] deals with Laryngeal epithelioma cell line. The experiment in a line: In vitro antiviral activity against vaccinia virus human laryngeal epithelioma cell line / 320 toxic level. The format is functional.
Test [2] has the same test system. The experiment in a line: In vitro antiviral activity against HSV-1 virus in human laryngeal epithelioma cell line / 320 toxic level. It counts as functional.
The test system is the same in test [3]. The experiment in a line: In vitro antiviral activity against Para 3 virus in human laryngeal epithelioma cell line / 320 toxic level. It counts as functional.
Test [4] has the same test system. The experiment in a line: In vitro antiviral activity against VSV virus in human laryngeal epithelioma cell line / 320 toxic level. The format is functional.
Test [5] has the same test system. The experiment in a line: In vitro antiviral activity against Cox B1 virus in human laryngeal epithelioma cell line / 320 toxic level. The format is functional.
Test [6] relates to Vero. The experiment in a line: In vitro antiviral activity against Cox B1 virus in (vero) V cells of african green monkey kidney / 320 toxic level. It counts as functional, Chlorocebus sabaeus.
In test [7] the test system is Vero. The experiment in a line: In vitro antiviral activity against vaccinia virus in (vero) V cells of african green monkey kidney / 320 toxic level. The format is functional, Chlorocebus sabaeus.
Test [8] has as its system Vero. The experiment in a line: In vitro antiviral activity against HSV-1 virus in (vero) V cells of african green monkey kidney / 320 toxic level. The format is functional, Chlorocebus sabaeus.
Test [9] has as its system Vero. The experiment in a line: In vitro antiviral activity against Para 3 virus in (vero) V cells of african green monkey kidney / 320 toxic level. The format is functional, Chlorocebus sabaeus.
Test [10] concerns Vero. The experiment in a line: In vitro antiviral activity against VSV virus in (vero) V cells of african green monkey kidney / 320 toxic level. The format is functional, Chlorocebus sabaeus.
For test [11], the system named is Laryngeal epithelioma cell line. The experiment in a line: In vitro antiviral activity against COXB1 virus in human laryngeal epithelioma cell line / 1000 toxic level. It counts as functional.
For test [12] the test system is unchanged. The experiment in a line: In vitro antiviral activity against HSV-1 virus in human laryngeal epithelioma cell line / 1000 toxic level. It counts as functional.
The test system is the same in test [13]. The experiment in a line: In vitro antiviral activity against Para 3 virus in human laryngeal epithelioma cell line / 1000 toxic level. The format is functional.
For test [14] the test system is unchanged. The experiment in a line: In vitro antiviral activity against V V virus human laryngeal epithelioma cell line / 1000 toxic level. It counts as functional.
For test [15] the test system is unchanged. The experiment in a line: In vitro antiviral activity against VSV virus in human laryngeal epithelioma cell line / 1000 toxic level. The format is functional.
For test [16], the system named is Vero. The experiment in a line: In vitro antiviral activity against COXB1 virus in (vero) V cells of african green monkey kidney. The format is functional, Chlorocebus sabaeus.
The test system of test [17] is Vero. The experiment in a line: In vitro antiviral activity against HSV-1 virus in (vero) V cells of african green monkey kidney. The format is functional, Chlorocebus sabaeus.
Test [18] deals with Vero. The experiment in a line: In vitro antiviral activity against V V virus in (vero) V cells of african green monkey kidney. It counts as functional, Chlorocebus sabaeus.
Test [19] has as its system Vero. The experiment in a line: In vitro antiviral activity against VSV virus in (vero) V cells of african green monkey kidney. The format is functional, Chlorocebus sabaeus.
Test [20] has as its system Laryngeal epithelioma cell line. The experiment in a line: In vitro antiviral activity against V V virus human laryngeal epithelioma cell line / 320 toxic level. It counts as functional.
For test [21] the test system is unchanged. The experiment in a line: In vitro antiviral activity against COXB1 virus in human laryngeal epithelioma cell line / 320 toxic level. It counts as functional.
Test [22] concerns Rift Valley fever virus. The experiment in a line: Inhibition of growth of Rift Valley fever virus in vero cells by administering 250 ug/mL of compound. The format is functional, Chlorocebus sabaeus.
The subject of test [23] is Rift Valley fever virus. The experiment in a line: Percent increase in survival rate of Rift Valley fever virus infected mice on day 21, by administering 50 (mg/kg)/day of compound. It counts as functional.
Test [24] relates to Vero. The experiment in a line: Inhibition of growth of Pichinde virus in vero cells by administering 250 ug/mL of compound. It counts as functional, Chlorocebus sabaeus. In short, it runs like this:
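Pichinde virus was adsorbed to Vero monolayers in 24-well cultures for 1 h at 37 °C. Cells were overlaid with agar containing compound dilutions and incubated at 37 °C with CO2. Plaques were counted after crystal violet staining to give inhibition of viral growth.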

Test [25] concerns Vero. The experiment in a line: Inhibition of growth of Rift Valley fever virus in vero cells by administering 500 ug/mL of compound. The format is functional, Chlorocebus sabaeus.
For test [26], the system named is Vero. The experiment in a line: In vitro antiviral activity against Para 3 virus in (vero) V cells of african green monkey kidney. The format is functional, Chlorocebus sabaeus.
For test [27], the system named is Vero. The experiment in a line: In vitro antiviral activity against COXB1 virus in (vero) V cells of african green monkey kidney / 1000 toxic level. The format is functional, Chlorocebus sabaeus.
The subject of test [28] is Vero. The experiment in a line: In vitro antiviral activity against HSV-1 virus in (vero) V cells of african green monkey kidney / 1000 toxic level. The format is functional, Chlorocebus sabaeus.
The subject of test [29] is Vero. The experiment in a line: In vitro antiviral activity against Para 3 virus in (vero) V cells of african green monkey kidney / 1000 toxic level. It counts as functional, Chlorocebus sabaeus.
For test [30], the system named is Vero. The experiment in a line: In vitro antiviral activity against V V virus in (vero) V cells of african green monkey kidney / 1000 toxic level. It counts as functional, Chlorocebus sabaeus.
In test [31] the test system is Vero. The experiment in a line: In vitro antiviral activity against VSV virus in (vero) V cells of african green monkey kidney / 1000 toxic level. It counts as functional, Chlorocebus sabaeus.
Test [32] has as its system Laryngeal epithelioma cell line. The experiment in a line: In vitro antiviral activity against Para 3 virus in human laryngeal epithelioma cell line / 100 toxic level. The format is functional.
Test [33] has the same test system. The experiment in a line: In vitro antiviral activity against VSV virus in human laryngeal epithelioma cell line / 100 toxic level. It counts as functional.
For test [34] the test system is unchanged. The experiment in a line: In vitro antiviral activity against Vaccinia virus human laryngeal epithelioma cell line / 100 toxic level. It counts as functional.
Test [35] shares this test system. The experiment in a line: In vitro antiviral activity against Cox B1 virus in human laryngeal epithelioma cell line / 100 toxic level. It counts as functional.
For test [36] the test system is unchanged. The experiment in a line: In vitro antiviral activity against HSV-1 virus in human laryngeal epithelioma cell line / 100 toxic level. The format is functional.
In test [37] the test system is Vero. The experiment in a line: In vitro antiviral activity against Vaccinia virus in (vero) V cells of african green monkey kidney / 320 toxic level. The format is functional, Chlorocebus sabaeus.
The subject of test [38] is Laryngeal epithelioma cell line. The experiment in a line: In vitro antiviral activity against COXB1 virus in human laryngeal epithelioma cell line. The format is functional.
For test [39] the test system is unchanged. The experiment in a line: In vitro antiviral activity against Para 3 virus in human laryngeal epithelioma cell line. The format is functional.
Test [40] has the same test system. The experiment in a line: In vitro antiviral activity against V V virus in human laryngeal epithelioma cell line. It counts as functional.
For test [41] the test system is unchanged. The experiment in a line: In vitro antiviral activity against VSV virus in human laryngeal epithelioma cell line. The format is functional.
Test [42] shares this test system. The experiment in a line: In vitro antiviral activity against HSV-1 virus in human laryngeal epithelioma cell line. It counts as functional.
In test [43] the test system is Rift Valley fever virus. The experiment in a line: Percent increase in survival rate of Rift Valley fever virus infected mice on day 21, by administering 100 (mg/kg)/day of compound. It counts as functional.
The subject of test [44] is Vero. The experiment in a line: In vitro antiviral activity against COXB1 virus in (vero) V cells. It counts as functional, Chlorocebus sabaeus.
Test [45] concerns Vero. The experiment in a line: In vitro antiviral activity against VSV virus in (vero) V cells. The format is functional, Chlorocebus sabaeus.

As for `Nc1ncnc2c(N[C@@H]3O[C@H](CO)[C@@H](O)[C@@H]3O)ncnc12`, the Virus rating was 1.3 in test [1]; 1.6 in [2]; 1.5 in test [3]; 1.5 in test [4]; 1 in test [5]; 0.6 in the test with Vero [6]. The Virus rating with Vero [7] was determined as 1.4; with Vero [8], 0.8; in the test with Vero [9], 0.7; in the test with Vero [10], 0.6.
`OC[C@H]1O[C@@H](n2cnc3c(Cl)ncnc32)[C@H](O)[C@@H]1O`: the Virus rating came to 1 in test [11]; 0.6 in [12]; 1.3 in [13]; 0.8 in test [14]; 0.3 in test [15]; 0.4 with Vero [16]. The figures for the Virus rating in the test with Vero [17], with Vero [18] and in the test on Vero [19] were 0.9, 1.5 and 0.5, respectively.
Regarding `NC(=O)c1ncnc2c1ncn2C1O[C@H](CO)[C@@H](O)[C@H]1O` (stereo partly drawn), the Virus rating in test [2] amounted to 0.6; in test [3], 1.4; in test [20], 1.1; in [4], 1.2; in test [21], 0.9; in the test with Vero [16], 0.4. Also, the Virus rating came out at 0.6 in the test on Vero [17], 0 in the test with Vero [26], 1.5 in the test with Vero [18] and 0 with Vero [19]. Moreover, the Inhibition is 90% with Rift Valley fever virus [22], 90% with Vero [24] and 99% in the test with Vero [25]. The compound also gave an increase in lifespan (ILS) in the test on Rift Valley fever virus [23] of 55%.
Take `N#Cc1ncnc2c1ncn2C1O[C@H](CO)[C@@H](O)[C@H]1O` (stereo partly drawn): the Virus rating was 0.8 in test [2]; 1.2 in test [3]; 1 in test [20]; 0.8 in test [4]; 1 in test [21]; 0 in the test on Vero [27]. Also, the Virus rating in the test with Vero [28] came out at 0.4; in the test with Vero [29], 0; with Vero [30] it was 1; in the test with Vero [31], 0.
In the case of `NC(=S)c1ncnc2c1ncn2C1O[C@H](CO)[C@@H](O)[C@H]1O` (stereo partly drawn), the Virus rating in test [32] came out at 1.3; in test [33], 0.7; in [34] it was 1.2; in test [35], 1.1; in test [36], 0.4; with Vero [6] it was 1. Moreover, the Virus rating was 0.8 in the test with Vero [37], 1.1 in the test on Vero [8] and 0.5 in the test on Vero [10].
As for `OC[C@H]1OC(n2cnc3c(I)ncnc32)[C@H](O)[C@@H]1O` (stereo partly drawn), the Virus rating is listed as 1.6 in [2]; 0.6 in [3]; 0.8 in [20]; 0.9 in [4]; 1 in test [21]; 0.1 in the test with Vero [27]. For the same compound, the Virus rating with Vero [28] was determined as 1; in the test with Vero [29] it was 0.7; with Vero [30], 1.2; with Vero [31], 0.
On to `NC(=O)c1ncn([C@@H]2O[C@H](CO)[C@@H](O)[C@H]2O)n1` [RIBAVIRIN], for which the Virus rating in test [38] worked out at 1.1; in test [39], 1.4; in [40], 1.2; in test [41], 1.6; in test [42] it was 1.2; in the test with Vero [44] it was 0.6. Also, the Virus rating in the test with Vero [17] came to 0.6; with Vero [26] it was 1.3; in the test with Vero [18], 1.2; in the test with Vero [45], 0.8. In addition, the ILS in the test with Rift Valley fever virus [43] came to 70%.
